Laboratory results: ChEMBL document CHEMBL4680104, “Structure-Based Optimization of Small-Molecule Inhibitors for the β-Catenin/B-Cell Lymphoma 9 Protein-Protein Interaction” (J Med Chem, 2018)
Active and inactive are the calls of the source. The rule behind the calls is not given here.

How the values were obtained:
[1] = target: T1, beta-catenin-B-cell lymphoma 9 protein complex (Homo sapiens, UniProt P35222); test: Inhibition of protein interaction between C-terminal 6x-histidine tagged full-length beta-catenin (1 to 781 residues) (unknown origin)/N-terminal biotinylated human BCL9 ( 350 to 375 residues) incubated for 1 hr by Alpha-screen competitive inhibition assay; format: protein-complex assay
T1 sequence (P35222 whole entry): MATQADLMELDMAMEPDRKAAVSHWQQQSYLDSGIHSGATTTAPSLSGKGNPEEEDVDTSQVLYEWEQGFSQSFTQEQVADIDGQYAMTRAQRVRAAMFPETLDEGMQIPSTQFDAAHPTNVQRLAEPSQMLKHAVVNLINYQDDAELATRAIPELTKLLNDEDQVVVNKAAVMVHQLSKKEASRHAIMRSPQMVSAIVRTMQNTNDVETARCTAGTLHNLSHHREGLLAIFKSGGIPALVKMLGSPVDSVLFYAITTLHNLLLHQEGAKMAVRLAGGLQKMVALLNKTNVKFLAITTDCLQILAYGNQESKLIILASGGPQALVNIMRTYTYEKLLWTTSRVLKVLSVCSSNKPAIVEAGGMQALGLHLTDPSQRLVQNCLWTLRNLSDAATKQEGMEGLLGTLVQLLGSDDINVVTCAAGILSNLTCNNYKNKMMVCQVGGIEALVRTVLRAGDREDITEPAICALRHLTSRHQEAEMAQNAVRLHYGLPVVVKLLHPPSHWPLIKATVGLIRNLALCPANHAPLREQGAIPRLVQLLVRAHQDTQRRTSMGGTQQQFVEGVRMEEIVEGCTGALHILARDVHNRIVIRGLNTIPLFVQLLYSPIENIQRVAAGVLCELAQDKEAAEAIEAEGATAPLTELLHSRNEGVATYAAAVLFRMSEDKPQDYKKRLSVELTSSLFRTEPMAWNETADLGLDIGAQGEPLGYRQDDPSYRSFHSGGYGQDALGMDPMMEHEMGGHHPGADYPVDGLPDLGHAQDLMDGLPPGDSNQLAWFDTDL
T1 sequence (O00512 whole entry): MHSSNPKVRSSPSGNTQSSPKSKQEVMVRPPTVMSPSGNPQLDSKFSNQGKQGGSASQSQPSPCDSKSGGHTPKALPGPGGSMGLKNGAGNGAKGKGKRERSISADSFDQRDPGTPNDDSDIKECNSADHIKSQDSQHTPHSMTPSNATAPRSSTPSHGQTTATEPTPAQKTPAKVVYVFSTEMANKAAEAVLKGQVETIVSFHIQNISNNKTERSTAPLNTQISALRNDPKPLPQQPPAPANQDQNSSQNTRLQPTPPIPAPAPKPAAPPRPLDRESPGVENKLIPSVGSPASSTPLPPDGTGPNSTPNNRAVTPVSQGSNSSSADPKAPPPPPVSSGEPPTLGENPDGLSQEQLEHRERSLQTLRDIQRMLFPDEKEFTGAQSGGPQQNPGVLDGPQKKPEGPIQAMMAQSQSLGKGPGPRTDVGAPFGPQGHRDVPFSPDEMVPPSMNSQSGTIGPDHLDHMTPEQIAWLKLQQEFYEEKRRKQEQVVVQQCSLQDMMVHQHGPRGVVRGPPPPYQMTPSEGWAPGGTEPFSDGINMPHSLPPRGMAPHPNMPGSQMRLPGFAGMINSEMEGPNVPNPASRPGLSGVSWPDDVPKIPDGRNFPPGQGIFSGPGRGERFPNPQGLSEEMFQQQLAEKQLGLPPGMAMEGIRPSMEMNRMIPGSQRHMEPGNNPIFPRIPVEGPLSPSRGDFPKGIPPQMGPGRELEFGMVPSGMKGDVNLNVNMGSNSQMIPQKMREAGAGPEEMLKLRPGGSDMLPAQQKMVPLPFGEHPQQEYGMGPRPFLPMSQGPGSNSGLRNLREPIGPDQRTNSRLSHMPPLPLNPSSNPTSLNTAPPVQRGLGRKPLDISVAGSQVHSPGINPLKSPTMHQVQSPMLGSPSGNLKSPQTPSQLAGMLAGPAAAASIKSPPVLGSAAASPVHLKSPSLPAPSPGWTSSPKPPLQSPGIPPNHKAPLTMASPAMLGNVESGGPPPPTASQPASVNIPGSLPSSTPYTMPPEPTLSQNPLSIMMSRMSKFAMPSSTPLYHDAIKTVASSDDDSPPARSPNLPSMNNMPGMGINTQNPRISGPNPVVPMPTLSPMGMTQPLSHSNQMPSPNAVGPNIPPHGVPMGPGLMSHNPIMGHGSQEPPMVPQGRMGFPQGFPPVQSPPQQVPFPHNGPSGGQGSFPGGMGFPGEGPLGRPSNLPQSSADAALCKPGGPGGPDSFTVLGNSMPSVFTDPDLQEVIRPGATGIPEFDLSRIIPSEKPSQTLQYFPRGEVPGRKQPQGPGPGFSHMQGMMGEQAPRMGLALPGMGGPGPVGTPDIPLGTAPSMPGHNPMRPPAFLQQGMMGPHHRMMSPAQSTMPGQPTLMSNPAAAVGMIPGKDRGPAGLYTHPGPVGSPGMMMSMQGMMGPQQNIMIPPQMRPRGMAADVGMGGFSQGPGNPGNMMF
In short: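 Full-length β-catenin (residues 1–781) with a C-terminal His6 tag was expressed in E. coli BL21(DE3) after IPTG induction at 20 °C. It was purified by Ni-NTA, anion-exchange and size-exclusion chromatography. For the assay, 40 nM β-catenin was preincubated for 30 min at 4 °C with 5 nM biotinylated BCL9 or 10 nM biotinylated E-cadherin. Inhibitor was then added for 1 h at 4 °C, followed by 10 μg/mL donor and acceptor beads for 1 h at 4 °C. IC50 was obtained by nonlinear fit and converted to Ki by the Nikolovska-Coleska method. Triplicate, mean ± SD.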

SW480 [2] = test: Cytotoxicity in human SW480 cells assessed as reduction in cell viability incubated for 72 hrs by MTS assay; format: functional, cell-based; conditions: SW480, 72 h
In short: (§1)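 Cells seeded at 5 × 10^3 cells/well, kept overnight at 37 °C, then exposed to inhibitors at various concentrations for 72 h. Viability read with a freshly mixed PMS (0.92 mg/mL) : MTS (2 mg/mL) reagent at 1:19, incubated 3 h at 37 °C, A490 measured. […] Triplicate; mean ± SD.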

SW480 [3] = test: Cytotoxic activity in human SW480 cells at 800 uM incubated for 4 hrs by LDH release assay; format: cell-based; conditions: sw480, 4 h
In short: (§2)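 SW480 cells were seeded at 2 × 10^4 cells/well and kept overnight at 37 °C. They were then exposed to a range of inhibitor concentrations for 4 h. LDH in the culture supernatant was measured with a diagnostic kit by absorbance at 490 nm. Percent cytotoxicity was calculated from experimental release against maximum release, with background subtracted. Run in triplicate.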

A549 = test: Cytotoxicity in human A549 cells assessed as reduction in cell viability incubated for 72 hrs by MTS assay; format: functional, cell-based; conditions: A549, 72 h; in short: as §1
SW480 [4] = test: Cytotoxic activity in human SW480 cells at 50 to 100 uM incubated for 4 hrs by LDH release assay; format: cell-based; conditions: sw480, 4 h, dose 50-100 µM; in short: as §2
HCT-116 = test: Cytotoxicity in human HCT-116 cells assessed as reduction in cell viability incubated for 72 hrs by MTS assay; format: functional, cell-based; conditions: HCT-116, 72 h; in short: as §1
MDA-MB-231 = test: Cytotoxicity in human MDA-MB-231 cells assessed as reduction in cell viability incubated for 72 hrs by MTS assay; format: functional, cell-based; conditions: MDA-MB-231, 72 h
In short: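 Triple-negative breast cancer line seeded at 5 × 10^3 cells/well, held overnight at 37 °C, then exposed to inhibitor over a concentration range for 72 h. Viability read out with a fresh 1:19 mix of PMS (0.92 mg/mL) and MTS (2 mg/mL), incubated 3 h at 37 °C, A490 measured.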

[5] = target: T1, beta-catenin-B-cell lymphoma 9 protein complex; test: Inhibition of protein interaction between beta-catenin (unknown origin)/BCL9 in HEK293 cells transfected with beta-catenin assessed as reduction in Wnt/beta-catenin transactivation incubated for 24 hrs by Wnt-responsive TOP-Flash luciferase reporter assay; format: cell-based
In short: (§3)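 HEK293 cells were cotransfected using FuGENE6 with 45 ng TOPFlash or FOPFlash reporter, 135 ng pcDNA3.1-β-catenin and 20 ng pCMV-RL normalization reporter. After 24 h in DMEM with 10% FBS at 37 °C, inhibitors or DMSO were added for 24 h. Reporter activity was read with a dual luciferase system, normalized, and compared with DMSO-treated cells. Triplicate.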

[6] = target: T2, beta-catenin-B-cell lymphoma 9 protein complex (Homo sapiens) (UniProt P35222+O00512); test: Inhibition of protein interaction between beta-catenin (unknown origin)/BCL9 in human HEK293 cells transfected with beta-catenin assessed as reduction in Wnt/beta-catenin transactivation incubated for 24 hrs by Wnt-responsive FOP-Flash luciferase reporter assay
[7] = target: T1, beta-catenin-B-cell lymphoma 9 protein complex; test: Inhibition of protein interaction between beta-catenin (unknown origin)/BCL9 in human SW480 cells transfected with beta-catenin assessed as reduction in Wnt/beta-catenin transactivation incubated for 24 hrs by Wnt-responsive TOP-Flash luciferase reporter assay; format: cell-based
[8] = target: T2, beta-catenin-B-cell lymphoma 9 protein complex (Homo sapiens); test: Inhibition of protein interaction between beta-catenin (unknown origin)/BCL9 in HEK293 cells transfected with beta-catenin assessed as reduction in Wnt/beta-catenin transactivation incubated for 24 hrs by Wnt-responsive FOP-Flash luciferase reporter assay; format: cell-based; in short: as §3

Row | Ki [1] | IC50 [5] | inhibition [6] | IC50 [7] | inhibition [8] | Structure (SMILES) | IC50 (SW480 [2]) | Activity (SW480 [3]) | IC50 (A549) | Activity (SW480 [4]) | IC50 (HCT-116) | IC50 (MDA-MB-231)
1 | 4.6 µM |  |  |  |  | Cl.Cl.O=C(Nc1ccc(O[C@H]2CCNC2)c(-c2ccc(-c3nn[nH]n3)cc2)c1)c1ccc(O[C@H]2CCNC2)c(-c2ccc(F)c(F)c2)c1 | 86 µM | Non-Toxic |  |  |  | 
2 | 5.9 µM |  |  |  |  | CS(=O)(=O)Nc1cccc(-c2cc(NC(=O)c3ccc(O[C@H]4CCNC4)c(-c4ccc(F)c(F)c4)c3)ccc2O[C@H]2CCNC2)c1.Cl.Cl | 95 µM | Non-Toxic |  |  |  | 
3 | 4.7 µM |  |  |  |  | Cl.Cl.NC(=O)c1ccc(-c2cc(NC(=O)c3ccc(O[C@H]4CCNC4)c(-c4ccc(F)c(F)c4)c3)ccc2O[C@H]2CCNC2)cc1 | 160 µM | Non-Toxic |  |  |  | 
4 | 3.1 µM |  |  |  |  | Cc1cccc(-c2cc(NC(=O)c3ccc(O[C@H]4CCNC4)c(-c4ccc(F)c(F)c4)c3)ccc2O[C@H]2CCNC2)c1.Cl.Cl | 2.2 µM |  | 4.5 µM | Toxic | 1.4 µM | 1.4 µM
5 | 3.8 µM | > 25 µM |  |  |  | Cl.Cl.N#Cc1ccc(-c2cc(NC(=O)c3ccc(O[C@H]4CCNC4)c(-c4ccc(F)c(F)c4)c3)ccc2O[C@H]2CCNC2)cc1 | 6.1 µM |  |  | Toxic |  | 
6 | 16 µM |  |  |  |  | Cl.Cl.O=C(Nc1ccc(O[C@H]2CCNC2)c(-c2ccc(F)nc2)c1)c1ccc(O[C@H]2CCNC2)c(-c2ccc(F)c(F)c2)c1 | 15 µM |  |  | Toxic |  | 
7 | 4.2 µM | > 25 µM |  |  |  | Cl.Cl.N#Cc1cccc(-c2cc(NC(=O)c3ccc(O[C@H]4CCNC4)c(-c4ccc(F)c(F)c4)c3)ccc2O[C@H]2CCNC2)c1 | 4.3 µM |  |  | Toxic |  | 
8 | 2.2 µM | 14 µM | Active | 7.9 µM | Active | Fc1ccc(-c2cc(-c3cnc4cc(O[C@H]5CCNC5)c(-c5ccc(F)c(F)c5)cc4c3)ccc2O[C@H]2CCNC2)cc1 | 1.7 µM |  | 7.5 µM |  | 2.2 µM | 3.1 µM
9 | 6.5 µM |  |  |  |  | Cc1ccc(-c2cc(NC(=O)c3ccc(O[C@H]4CCNC4)c(-c4ccc(F)c(F)c4)c3)ccc2O[C@H]2CCNC2)cc1.Cl.Cl | 1.6 µM |  |  | Toxic |  | 
10 | 19 µM |  |  |  |  | Cl.Cl.O=C(Nc1ccc(O[C@H]2CCNC2)c(-c2ccc(F)cc2)c1)c1ccc(O[C@H]2CCNC2)c(-c2ccc(F)nc2)c1 | 21 µM |  |  | Non-Toxic |  | 
11 | 8.2 µM | 10 µM | Active | 7.7 µM | Active | Cl.Cl.O=C(Nc1cnc(O[C@H]2CCNC2)c(-c2ccc(F)cc2)c1)c1ccc(O[C@H]2CCNC2)c(-c2ccc(F)c(F)c2)c1 | 1.7 µM |  | 29 µM | Toxic |  | 3.1 µM
12 | 7.3 µM |  |  |  |  | Cl.Cl.O=C(Nc1cnc(O[C@H]2CCNC2)c(-c2ccc(F)cc2)c1)c1cnc(O[C@H]2CCNC2)c(-c2ccc(F)c(F)c2)c1 | 9.9 µM |  |  | Toxic |  | 
13 | 14 µM |  |  |  |  | Cl.Cl.O=C(Nc1ccc(O[C@H]2CCNC2)c(-c2ccc(F)cc2)c1)c1ccc(O[C@H]2CCNC2)c(C2CCCCC2)c1 | 6.6 µM |  | 3.8 µM | Toxic | 3.8 µM | 
14 | 3.8 µM |  |  |  |  | Cl.Cl.O=C(Nc1ccc(O[C@H]2CCNC2)c(-c2ccccc2C(F)(F)F)c1)c1ccc(O[C@H]2CCNC2)c(-c2ccc(F)c(F)c2)c1 | 2.6 µM |  |  | Toxic |  | 
15 | 7.1 µM |  | Active | 8.7 µM | Active | Cl.Cl.O=C(Nc1ccc(O[C@H]2CCNC2)c(-c2ccc(F)cc2)c1)c1ccc(O[C@H]2CCNC2)c(C2=CCCCC2)c1 | 3.7 µM |  |  | Toxic | 6.9 µM | 3.4 µM
16 | 5.9 µM |  | Active | 5.2 µM | Active | Cc1ccccc1-c1cc(NC(=O)c2ccc(O[C@H]3CCNC3)c(-c3ccc(F)c(F)c3)c2)ccc1O[C@H]1CCNC1.Cl.Cl | 1.2 µM |  | 23 µM | Toxic | 5.7 µM | 3.1 µM
